EPA's CvTdb concentration-time database

Key:
Rat [1] = test: concentration in plasma after dosing; details: 2 min; dosed: Isoeugenol; 17 mg/kg; oral; Male; F344/N
Rat [2] = test: concentration in plasma after dosing; details: dosed: Isoeugenol, 17 mg/kg, oral, Male, F344/N
Rat [3] = test: concentration in plasma after dosing; details: dosed: Isoeugenol, 17 mg/kg, oral, Female, F344/N
Rat [4] = test: concentration in plasma after dosing; details: dosed: Isoeugenol, 17 mg/kg, oral, Female, F344/N; remark: listed apart in the source
Rat [5] = test: concentration in plasma after dosing; details: 5 min; dosed: Isoeugenol; 17 mg/kg; oral; Male; F344/N
Rat [6] = test: concentration in plasma after dosing; details: dosed: Isoeugenol, 17 mg/kg, oral, Male, F344/N; remark: listed apart in the source
Rat [7] = test: concentration in plasma after dosing; details: dosed: Isoeugenol, 70 mg/kg, oral, Male, F344/N
Rat [8] = test: concentration in plasma after dosing; details: dosed: Isoeugenol, 70 mg/kg, oral, Male, F344/N; remark: listed apart in the source
Rat [9] = test: concentration in plasma after dosing; details: 20 min; dosed: Isoeugenol; 17 mg/kg; oral; Male; F344/N
Rat [10] = test: concentration in plasma after dosing; details: dosed: Isoeugenol, 17 mg/kg, oral, Female, F344/N; remark: listed apart in the source
Rat [11] = test: concentration in plasma after dosing; details: dosed: Isoeugenol, 17 mg/kg, oral, Male, F344/N; remark: listed apart in the source
Rat [12] = test: concentration in plasma after dosing; details: dosed: Tetralin, 20 mg/kg, iv, Female, Harlan Sprague Dawley
Rat [13] = test: concentration in plasma after dosing; details: dosed: Tetralin, 2 mg/kg, iv, Male, Harlan Sprague Dawley
Rat [14] = test: concentration in plasma after dosing; details: dosed: Tetralin, 20 mg/kg, iv, Female, Harlan Sprague Dawley; remark: listed apart in the source
Rat [15] = test: concentration in plasma after dosing; details: dosed: Tetralin, 2 mg/kg, iv, Male, Harlan Sprague Dawley; remark: listed apart in the source
Rat [16] = test: concentration in plasma after dosing; details: dosed: Tetralin, 2 mg/kg, iv, Male, F344
Rat [17] = test: concentration in plasma after dosing; details: dosed: Tetralin, 20 mg/kg, iv, Female, Harlan Sprague Dawley; remark: listed apart in the source
Rat [18] = test: concentration in plasma after dosing; details: 1 h; dosed: Tetralin; 2 mg/kg; iv; Male; Harlan Sprague Dawley
Rat [19] = test: concentration in plasma after dosing; details: 2 h; dosed: Tetralin; 2 mg/kg; iv; Male; Harlan Sprague Dawley
Rat [20] = test: concentration in plasma after dosing; details: dosed: Tetralin, 2 mg/kg, iv, Male, F344; remark: listed apart in the source
rat [21] = test: concentration in blood after dosing; details: dosed: styrene, 3000 ppm, dermal, duration: 4 hr, male, F344
human = test: concentration in expired air after dosing; details: dosed: styrene, inhalation
Outline: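 A PubMed search, classifier screening and manual review identified published in vivo toxicokinetic studies, which together with two structured collections supplied concentration-versus-time and amount-versus-time points. Points were mostly digitised from plot screenshots with WebPlotDigitizer, otherwise copied from tables. Dose, route, subject details and medium were hand-curated from each paper, and sampling and analytical methods are those of the sources, often unreported.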

rat [22] = test: concentration in blood after dosing; details: dosed: styrene, 3000 ppm, dermal, duration: 4 hr, male, F344; remark: listed apart in the source

C/C=C/c1ccc(O)c(OC)c1 [Isoeugenol]
Details	concentration in plasma [µg/mL]
Rat [1]	0.0356
Rat [5]	0.194
Rat [9]	0.132

Details	concentration in plasma [µg/mL]
Rat [2], 3 h	0.0172
Rat [2], 10 min	0.22
Rat [3], 0.5 h	0.162
Rat [3], 4 h	0.0335
Rat [4], 1.5 h	0.0336
Rat [4], 20 min	0.0869
Rat [6], 0.75 h	0.057
Rat [6], 8 h	0.0195
Rat [7], 1.5 h	0.209
Rat [7], 5 min	0.526
Rat [8], 6 h	0.24
Rat [8], 20 min	1.84
Rat [10], 1 h	0.129
Rat [10], 5 h	0.0697
Rat [11], 0.5 h	0.13
Rat [11], 2 h	0.0357

c1ccc2c(c1)CCCC2 [Tetralin]
Details	concentration in plasma [µg/g]
Rat [12], 1 h	1.98
Rat [12], 24 h	0.0136
Rat [13], 0.5033 h	0.208
Rat [13], 8 h	0.00401
Rat [14], 0.75 h	2.18
Rat [14], 12 h	0.0369
Rat [15], 0.75 h	0.0973
Rat [15], 12 h	0.00173
Rat [16], 0.25 h	0.386
Rat [16], 6 h	0.0061
Rat [17], 0.75 h	2.33
Rat [17], 12 h	0.0285
Rat [20], 0.09 h	1.33
Rat [20], 4 h	0.0088

Details	concentration in plasma [µg/g]
Rat [18]	0.0313
Rat [19]	0.0164

C=Cc1ccccc1 [styrene]
concentration in blood [µg/mL]
Details	0.5 h	1 h	2 h	3 h	4 h
rat [21]	1.55	3.45	4.65	8.18	8.81
rat [22]	1.87	2.43	5.54	6.07	7.9

human, male
Details	concentration in expired air [ppm]
0.1527 h, 51 ppm, duration: 1 hr	0.506
0.2175 h, 376 ppm, duration: 1 hr	4
0.2306 h, 216 ppm, duration: 1 hr	2.27
0.2368 h, 51 ppm, duration: 1 hr	0.409
0.2553 h, 99 ppm, duration: 7 hr	1.24
0.3483 h, 99 ppm, duration: 7 hr	1.14
0.4469 h, 376 ppm, duration: 1 hr	3.1
0.4803 h, 51 ppm, duration: 1 hr	0.317
0.5105 h, 99 ppm, duration: 7 hr	1.08
0.7137 h, 376 ppm, duration: 1 hr	2.21
0.8189 h, 99 ppm, duration: 7 hr	0.876
0.9608 h, 216 ppm, duration: 1 hr	0.927
0.9799 h, 51 ppm, duration: 1 hr	0.0904
1.046 h, 376 ppm, duration: 1 hr	1.29
1.064 h, 99 ppm, duration: 7 hr	0.733
1.944 h, 99 ppm, duration: 7 hr	0.648
1.964 h, 216 ppm, duration: 1 hr	0.501
1.984 h, 376 ppm, duration: 1 hr	0.934
1.988 h, 51 ppm, duration: 1 hr	0.0505
2.93 h, 99 ppm, duration: 7 hr	0.521
2.954 h, 376 ppm, duration: 1 hr	0.719
2.958 h, 216 ppm, duration: 1 hr	0.345
3.928 h, 216 ppm, duration: 1 hr	0.226
3.963 h, 376 ppm, duration: 1 hr	0.827
4.085 h, 99 ppm, duration: 7 hr	0.403
4.943 h, 376 ppm, duration: 1 hr	0.594
4.946 h, 216 ppm, duration: 1 hr	0.197
4.988 h, 99 ppm, duration: 7 hr	0.355
5.975 h, 376 ppm, duration: 1 hr	0.586
5.991 h, 216 ppm, duration: 1 hr	0.112
5.998 h, 99 ppm, duration: 7 hr	0.242
7.018 h, 216 ppm, duration: 1 hr	0.0821
19 s, 51 ppm, duration: 1 hr	14.8
41 s, 216 ppm, duration: 1 hr	4.56
65 s, 51 ppm, duration: 1 hr	1.02
96 s, 376 ppm, duration: 1 hr	9.08
141 s, 216 ppm, duration: 1 hr	3.69
148 s, 51 ppm, duration: 1 hr	0.849
148 s, 99 ppm, duration: 7 hr	2.17
196 s, 376 ppm, duration: 1 hr	7.4
214 s, 51 ppm, duration: 1 hr	0.744
251 s, 99 ppm, duration: 7 hr	1.35

human, 80 ppm, duration: 6 hr
Details	concentration in expired air [µg/L]
6.225 h	4.3
6.495 h	2.75
7.17 h	1.58
8.16 h	1.16
10.28 h	0.549
12.21 h	0.402
14.37 h	0.315
18.33 h	0.308
23.51 h	0.257
30.62 h	0.148
46.95 h	0.102
